Experimental findings from article PMC3313489 (European journal of lipid science and technology : EJLST, 2011) are described below.

Like-named read-outs stand apart in the source and are kept apart here.

The test system of test [1] is Human neuroblastoma SH-SY5Y cells. Nature of the test: Cell viability, resazurin reduction. It counts as cell-based. Particulars: for degeneration of the cells: 10 μM (printed for AA), 72 h, Figure 4C. In general terms: Alamar Blue is a resazurin reagent that responds to reducing activity.
Test [2] has as its target T1, PMPMEase (Sus scrofa, UniProt Q29550).
T1 sequence (Q29550 19-566): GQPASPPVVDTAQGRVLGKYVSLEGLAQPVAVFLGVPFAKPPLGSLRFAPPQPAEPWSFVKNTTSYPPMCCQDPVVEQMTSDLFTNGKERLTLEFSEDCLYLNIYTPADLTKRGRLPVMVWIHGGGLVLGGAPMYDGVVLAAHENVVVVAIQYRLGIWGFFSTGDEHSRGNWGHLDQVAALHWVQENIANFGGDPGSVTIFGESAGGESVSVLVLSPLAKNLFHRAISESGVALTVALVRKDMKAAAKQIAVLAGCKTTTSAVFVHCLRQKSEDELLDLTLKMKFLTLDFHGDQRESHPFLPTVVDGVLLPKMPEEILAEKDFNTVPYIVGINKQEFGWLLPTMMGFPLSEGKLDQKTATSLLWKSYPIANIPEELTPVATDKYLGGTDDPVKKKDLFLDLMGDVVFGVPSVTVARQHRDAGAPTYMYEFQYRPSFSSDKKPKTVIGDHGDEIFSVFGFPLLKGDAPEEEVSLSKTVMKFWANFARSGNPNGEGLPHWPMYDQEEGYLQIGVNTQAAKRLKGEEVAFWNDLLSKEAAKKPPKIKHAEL
The test can be described thus: PMPMEase enzyme assay with RD-PNB substrate. It counts as biochemical, porcine. Particulars: for decrease in PMPMEase inhibitory potency relative to AA: from IC50 values, AA as comparator.

Test [3] has as its target T2, PMPMEase (Homo sapiens, UniProt P23141).
T2 sequence (P23141 18-567): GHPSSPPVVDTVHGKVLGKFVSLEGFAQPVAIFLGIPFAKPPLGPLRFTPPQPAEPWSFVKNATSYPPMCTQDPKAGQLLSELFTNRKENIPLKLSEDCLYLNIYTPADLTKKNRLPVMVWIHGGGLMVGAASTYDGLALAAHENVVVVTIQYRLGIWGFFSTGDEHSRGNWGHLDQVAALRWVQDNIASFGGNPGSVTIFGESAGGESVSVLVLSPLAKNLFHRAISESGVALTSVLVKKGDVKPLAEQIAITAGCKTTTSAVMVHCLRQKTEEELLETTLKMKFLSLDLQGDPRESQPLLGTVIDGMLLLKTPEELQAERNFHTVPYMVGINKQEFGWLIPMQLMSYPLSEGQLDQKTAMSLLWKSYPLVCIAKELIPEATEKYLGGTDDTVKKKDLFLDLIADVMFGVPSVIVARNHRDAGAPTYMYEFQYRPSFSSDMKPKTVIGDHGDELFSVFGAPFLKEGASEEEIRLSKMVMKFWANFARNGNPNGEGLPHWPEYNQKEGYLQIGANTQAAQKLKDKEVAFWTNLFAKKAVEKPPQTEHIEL
The test can be described thus: PMPMEase activity in lysates of FFA-treated SH-SY5Y cells. The test is classed as cell-based. Particulars: DMSO-induced degenerated cells, non-specific cytotoxic agent. The essentials: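 SH-SY5Y cells were seeded in 24-well plates at 5 × 10^5 and exposed to fatty acids (0–200 μM) or DMSO for 24 h, then lysed in medium with Triton X-100. Lysate was incubated at 37 °C with RD-PNB in 100 mM Tris-HCl, pH 7.4. Reactions were stopped with methanol on ice and spun, and product was measured by RP-HPLC (UV 260 nm). Means ± S.E.M.; ANOVA with Dunnett's test.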

Setting [4] is: purified PMPMEase 5 μg, RD-PNB 1 mM, 37°C, pH 7.4.
The mark [5] stands for this setting: purified PMPMEase 5 μg, RD-PNB 1 mM, 15 min pre-incubation, 37°C, pH 7.4.

The term IC50 denotes the concentration that inhibits the measured activity by half. As usually defined, the Ki is the equilibrium dissociation constant of an inhibitor or competing ligand from its target. On to `CCCCCCCCCCCCCCCCCCCC(=O)O` [Arachidic acid], for which the “effect on cell viability (in words)” value in test [1] (200 μM, 24 h exposure, listed as ARA) is “no effect on cell viability”. On PMPMEase [2], this compound had an IC50 of over 1000 µM and a Ki of over 28 µM.
On to `CCCCC/C=C\C/C=C\C/C=C\C/C=C\CCCC(=O)O` [Arachidonic acid], for which the “degeneration of the cells” value in test [1] amounted to 99 ± 0.1%. For the same compound, the IC50 against PMPMEase [2] was 6.6 µM.
With `C[S+](C)[O-]` [DMSO, dimethylsulfoxide], the “loss of PMPMEase enzyme activity in degenerated cells” value at PMPMEase [3] is 49 ± 3%.
For `CCCCCCCCCC(=O)O` [Decanoic acid], at PMPMEase [2], the half-maximal inhibitory concentration (IC50) is over 1000 µM and the inhibitory constant (Ki) was over 28 µM.
In turn, `CC/C=C\C/C=C\C/C=C\C/C=C\C/C=C\C/C=C\CCC(=O)O` [Docosahexaenoic acid] returned an IC50 on PMPMEase [2] of 130 µM.
The compound `CC/C=C\C/C=C\C/C=C\C/C=C\C/C=C\CCCC(=O)O` [Eicosapentaenoic acid] returned a half-maximal inhibitory concentration (IC50) on PMPMEase [2] of 12 µM.
As for `CCCCCCCC/C=C/CCCCCCCC(=O)O` [Elaidic acid], on PMPMEase [2], the concentration for half-maximal inhibition (IC50) was over 1000 µM and the inhibitory constant (Ki) was over 28 µM.
Taken in the same sequence, the figures for `CCCCCCCC/C=C\CCCCCCCCCCCC(=O)O` [Erucic acid] were over 1000 µM and over 28 µM.
In the case of `CCCCCCCCCCCC(=O)O` [Lauric acid], affinity at PMPMEase [2] (setting [4]) was put at a Ki of 6.5 µM. On PMPMEase [2] (setting [5]), inhibition was half-maximal at 230 µM (IC50).
At PMPMEase [2], `CCCCC/C=C\C/C=C\CCCCCCCC(=O)O` [Linoleic acid] showed an IC50 of 64 µM and a Ki of 1.8 µM.
`CC/C=C\C/C=C\C/C=C\CCCCCCCC(=O)O` [Linolenic acid] displayed a half-inhibitory concentration (IC50) on PMPMEase [2] of 22 µM.
As for `CCCCCCCCCCCCCC(=O)O` [Myristic acid], on PMPMEase [2], 100 µM corresponded to half-maximal inhibition (IC50) and the Ki was determined as 2.8 µM.
Taken in the same sequence, the figures for `CCCC/C=C\CCCCCCCC(=O)O` [Myristoleic acid] were 63 µM and 1.8 µM.
Taken in the same sequence, the figures for `CCCCCCCC(=O)O` [Octanoic acid] were over 1000 µM and over 28 µM.
Taken in the same sequence, the figures for `CCCCCCCC/C=C\CCCCCCCC(=O)O` [Oleic acid] were 53 µM and 1.5 µM.
At PMPMEase [2], `CCCCCCCCCCCCCCCC(=O)O` [Palmitic acid] yielded a 50% inhibitory concentration (IC50) of over 1000 µM and a Ki of over 28 µM.
Taken in the same sequence, the figures for `CCCCCC/C=C\CCCCCCCC(=O)O` [Palmitoleic acid] were 37 µM and 1 µM.
Taken in the same sequence, the figures for `CCCCC[C@H](O)/C=C/[C@H]1C=CC(=O)[C@@H]1CCCCCCC(=O)O` [Prostaglandin A1] were over 1000 µM and over 28 µM.
Turning to `CCCCC[C@H](O)/C=C/[C@H]1C=CC(=O)[C@@H]1C/C=C\CCCC(=O)O` [Prostaglandin A2], on PMPMEase [2], half-maximal inhibition (IC50) was put at 420 µM and the “decrease in PMPMEase inhibitory potency relative to AA” value is reported as “over 63 fold”.
On to `CCCCC[C@H](O)/C=C/C1=C(CCCCCCC(=O)O)C(=O)CC1` [Prostaglandin B1], for which the IC50 against PMPMEase [2] amounted to 580 µM.
Still for that read-out and setting: with `CCCCC[C@H](O)/C=C/[C@H]1[C@H](O)CC(=O)[C@@H]1CCCCCCC(=O)O` [Prostaglandin E1] the figure was over 1000 µM.
For the compound `CCCCC[C@H](O)/C=C/[C@H]1[C@H](O)CC(=O)[C@@H]1C/C=C\CCCC(=O)O` [Prostaglandin E2], the “degeneration of the cells” value in test [1] was 34 ± 4.0%. Besides, at PMPMEase [2], the IC50 was over 1000 µM and the “decrease in PMPMEase inhibitory potency relative to AA” value is reported as over 150 fold.
Consider `CCCCC[C@H](O)/C=C/[C@@H]1[C@@H](CCCCCCC(=O)O)[C@H](O)C[C@H]1O` [Prostaglandin F1β], for which the Ki at PMPMEase [2] (setting [4]) was over 28 µM. The compound also showed an IC50 on PMPMEase [2] (setting [5]) of over 1000 µM.
For `CCCCC[C@H](O)/C=C/[C@@H]1[C@@H](C/C=C\CCCC(=O)O)[C@@H](O)C[C@H]1O` [Prostaglandin F2α], in test [1], the “degeneration of the cells” value is on record as 19 ± 5.6%. On PMPMEase [2], this compound displayed an IC50 of over 1000 µM and a Ki of over 28 µM.
As to `CCCCCCCCCCCCCCCCCC(=O)O` [Stearic acid], at PMPMEase [2], the concentration for half-maximal inhibition (IC50) was over 1000 µM and the Ki is over 28 µM.
